# Test results as given in ChEMBL document CHEMBL2034823, “Synthesis and antiviral activity of certain second generation methylenecyclopropane nucleosides” (Bioorg Med Chem, 2012).
# What was measured:
# Human alphaherpesvirus 3 = assay: Antiviral activity against VZV infected in human HFF cells assessed as reduction in cytopathic effect after 7 days by crystal violet staining; format: functional, organism-based; settings: Human alphaherpesvirus 3, HFF, 168 h
# Human betaherpesvirus 5 = assay: Antiviral activity against HCMV infected in human HFF cells assessed as reduction in cytopathic effect after 8 days by plaque reduction assay; format: functional, organism-based; settings: Human betaherpesvirus 5, HFF, 192 h
# How it was run: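 HFF monolayers seeded 2 days ahead and infected with AD169 at about 30 plaques per well, with 1 h adsorption. Compound was then added in MEM with 2% FBS, L-glutamine, penicillin, gentamycin and pooled human gamma globulin. After 8 days, neutral red stain and plaque counts by stereomicroscope. EC50 interpolated. Duplicate wells.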
# Human gammaherpesvirus 8 = assay: Antiviral activity against HHV-8 infected in human BCBL1 cells assessed as reduction in viral DNA after 7 days by qPCR analysis; format: functional, organism-based; settings: Human gammaherpesvirus 8, BCBL1, 168 h
# How it was run: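 BCBL1 cells kept in RPMI 1640 with 10% FBS, penicillin, gentamycin and L-glutamine. Lytic infection induced with phorbol 12-myristate 13-acetate, then cells added to triplicate compound dilutions. Incubation 7 days at 37 °C in humidified CO2. EC50 is the concentration halving viral DNA accumulation.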
# [1] = Antiviral activity against HHV-6A infected in human HSB2 cells assessed as reduction in viral DNA after 7 days by hybridization assay; format: functional, cell-based, Human herpesvirus 6A; settings: Human betaherpesvirus 6A, HSB2, 168 h
# How it was run: (§1)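 Compound serially diluted in medium. Uninfected HSB-2 cells were infected with HHV-6A (GS)-infected HSB-2 cells, and Molt-3 cells with HHV-6B (Z29)-infected Molt-3 cells. Incubation 7 days at 37 °C. Lysis in 4.5 M NaCl/1.2 M NaOH, then transfer to nylon membrane. Viral DNA quantified by digoxigenin-probe hybridization and EC50 calculated. Duplicate wells.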
# [2] = Cytotoxicity against human Akata cells after 7 days by Cell-Titer Glo assay; format: cell-based
# How it was run: (§2)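 Uninfected Akata, BCBL1, HSB-2 or MOLT-3 cells incubated with compound for seven days under the matching antiviral-assay conditions. CellTiter-Glo added and luminescence read. CC50 is the concentration reducing cell number by 50%.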
# [3] = Cytotoxicity against human HFF cells after 3 to 8 days by crystal voilet staining; format: cell-based
# How it was run: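 Uninfected HFF cells exposed to the same concentrations as in the CPE assays (3 days for HSV, 7 for VZV, […]). Stained with crystal violet. CC50 is the concentration reducing cell number by 50%. Duplicate wells.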
# Human gammaherpesvirus 4 = assay: Antiviral activity against EBV Akata infected in human Akata cells assessed as reduction in viral DNA after 72 hrs by hybridization assay; format: functional, organism-based; settings: human gammaherpesvirus 4, Akata
# How it was run: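 Akata cells kept in RPMI 1640 with 10% FBS, L-glutamine, penicillin and gentamicin. Latent infection was switched to productive by adding goat anti-human IgG, and cells were seeded into compound dilutions made in growth medium. After 72 h the DNA was denatured and blotted onto nylon membrane. Viral DNA was measured with a digoxigenin-labeled probe plus anti-hapten antibody. EC50 is the concentration halving viral DNA. Duplicate wells.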
# [4] = Antiviral activity against HHV-6B infected in human Molt3 cells assessed as reduction in viral DNA after 7 days by hybridization assay; format: functional, cell-based, Human herpesvirus 6B; settings: Human betaherpesvirus 6B, MOLT-3, 168 h; how it was run: as §1
# [5] = Cytotoxicity against human MOLT3 cells after 7 days by Cell-Titer Glo assay; format: cell-based, MOLT-3; how it was run: as §2
# Human alphaherpesvirus 1 = assay: Antiviral activity against HSV-1 infected in human HFF cells assessed as reduction in cytopathic effect after 3 days by crystal violet staining; format: functional, organism-based; settings: Human alphaherpesvirus 1, HFF, 72 h
# How it was run: (§3)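 Compound diluted over HFF monolayers, then HSV-1 (E-377) or HSV-2 (MS) added at MOI about 0.01 PFU/cell. Held 3 days in humidified 5% CO2. Stained 4 h with 0.1% crystal violet in formalin, rinsed, dried 24 h, and absorbance read at 595 nm. EC50 is 50% CPE reduction. Duplicate wells.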
# [6] = Cytotoxicity against human BCBL1 cells after 7 days by Cell-Titer Glo assay; format: cell-based; how it was run: as §2
# Human alphaherpesvirus 2 = assay: Antiviral activity against HSV-2 infected in human HFF cells assessed as reduction in cytopathic effect after 3 days by crystal violet staining; format: functional, organism-based; settings: Human alphaherpesvirus 2, HFF, 72 h; how it was run: as §3
# [7] = Cytotoxicity against human HSB2 cells after 7 days by Cell-Titer Glo assay; format: cell-based, CCRF-HSB-2; how it was run: as §2
IC50 (Human alphaherpesvirus 3),IC50 (Human betaherpesvirus 5),IC50 (Human gammaherpesvirus 8),IC50 [1],IC50 (Human gammaherpesvirus 4),IC50 [4],IC50 (Human alphaherpesvirus 1),IC50 (Human alphaherpesvirus 2),Compound,CC50 at 168 h [2],CC50 [3],CC50 at 168 h [5],CC50 at 168 h [6],CC50 at 168 h [7]
> 60 µM,24 µM,71 µM,> 20 µM,> 20 µM,> 20 µM,> 60 µM,> 60 µM,Nc1nc(NC2CC2)c2ncn(/C=C3/CC3(CO)CO)c2n1,> 20 µM,> 300 µM,> 20 µM,71.5 µM,> 20 µM
> 300 µM,> 300 µM,62 µM,> 20 µM,> 24 µM,> 20 µM,> 300 µM,> 300 µM,CNc1nc(N)nc2c1ncn2/C=C1/CC1(CO)CO,> 24 µM,265 µM,> 20 µM,67 µM,> 20 µM
> 300 µM,> 300 µM,> 20 µM,> 20 µM,> 24 µM,–,> 300 µM,> 300 µM,CCCNc1nc(N)nc2c1ncn2/C=C1/CC1(CO)CO,> 24 µM,> 300 µM,–,> 20 µM,> 20 µM
> 300 µM,> 60 µM,> 20 µM,> 20 µM,> 24 µM,> 20 µM,> 300 µM,> 300 µM,CCCCNc1nc(N)nc2c1ncn2/C=C1/CC1(CO)CO,> 24 µM,> 300 µM,> 20 µM,> 20 µM,> 20 µM
> 60 µM,> 60 µM,63 µM,> 20 µM,> 20 µM,> 20 µM,> 60 µM,> 60 µM,Nc1nc(NC2CCCC2)c2ncn(/C=C3/CC3(CO)CO)c2n1,> 20 µM,> 300 µM,> 20 µM,71.7 µM,> 20 µM
> 300 µM,> 300 µM,> 20 µM,> 20 µM,> 24 µM,–,> 300 µM,> 300 µM,Nc1nc(NC2CCCCC2)c2ncn(/C=C3/CC3(CO)CO)c2n1,> 24 µM,> 300 µM,–,> 20 µM,> 20 µM
> 60 µM,> 60 µM,–,> 20 µM,> 24 µM,> 20 µM,> 300 µM,> 300 µM,Nc1nc(NCc2ccccc2)c2ncn(/C=C3/CC3(CO)CO)c2n1,> 24 µM,> 300 µM,> 20 µM,19.9 µM,> 20 µM
180 µM,> 300 µM,> 20 µM,> 20 µM,> 24 µM,–,> 300 µM,> 300 µM,CN(C)c1nc(N)nc2c1ncn2/C=C1/CC1(CO)CO,> 24 µM,> 300 µM,–,> 20 µM,> 20 µM
–,–,–,–,–,–,2.9 µM,2.8 µM,Nc1nc2c(ncn2COCCO)c(=O)[nH]1 [ACYCLOVIR],–,> 300 µM,–,–,–
–,2.1 µM,–,–,–,–,–,–,Nc1nc2c(ncn2COC(CO)CO)c(=O)[nH]1 [GANCICLOVIR],–,> 300 µM,–,–,–

# Further lines, the compound ahead of its results:
Compound,IC50 (Human alphaherpesvirus 3),IC50 (Human betaherpesvirus 5),IC50 (Human gammaherpesvirus 8),IC50 [1],IC50 (Human gammaherpesvirus 4),IC50 [4],IC50 (Human alphaherpesvirus 1),IC50 (Human alphaherpesvirus 2),CC50 at 168 h [2],CC50 [3],CC50 at 168 h [5],CC50 at 168 h [6],CC50 at 168 h [7]
CC(C)Nc1nc(N)nc2c1ncn2/C=C1/CC1(CO)CO,> 300 µM,160 µM,> 20 µM,> 20 µM,> 24 µM,–,> 300 µM,> 300 µM,> 24 µM,> 300 µM,–,> 20 µM,> 20 µM
CC(C)CNc1nc(N)nc2c1ncn2/C=C1/CC1(CO)CO,> 300 µM,> 300 µM,> 20 µM,> 20 µM,> 24 µM,–,> 300 µM,> 300 µM,> 24 µM,> 300 µM,–,> 20 µM,> 20 µM
Nc1nc(N2CCCC2)c2ncn(/C=C3/CC3(CO)CO)c2n1,> 300 µM,> 300 µM,> 20 µM,> 20 µM,> 24 µM,–,> 300 µM,> 300 µM,> 24 µM,> 300 µM,–,> 20 µM,> 20 µM
Nc1nc(N2CCOCC2)c2ncn(/C=C3/CC3(CO)CO)c2n1,> 300 µM,> 300 µM,> 20 µM,> 20 µM,> 24 µM,–,> 300 µM,> 300 µM,> 24 µM,> 300 µM,–,> 20 µM,> 20 µM
CCOc1nc(N)nc2c1ncn2/C=C1/CC1(CO)CO,> 100 µM,1.6 µM,> 20 µM,> 20 µM,11.9 µM,11.2 µM,> 300 µM,> 300 µM,> 20 µM,> 300 µM,> 20 µM,> 20 µM,> 20 µM
CCCOc1nc(N)nc2c1ncn2/C=C1/CC1(CO)CO,2.9 µM,1.1 µM,16 µM,18 µM,8.9 µM,6.6 µM,> 300 µM,> 300 µM,> 20 µM,> 300 µM,> 20 µM,> 20 µM,> 20 µM
C=CCOc1nc(N)nc2c1ncn2/C=C1/CC1(CO)CO,> 300 µM,1.1 µM,17 µM,> 20 µM,11 µM,11.4 µM,> 300 µM,> 300 µM,> 20 µM,> 300 µM,> 20 µM,> 20 µM,> 20 µM
CCCCOc1nc(N)nc2c1ncn2/C=C1/CC1(CO)CO,> 100 µM,1.6 µM,> 20 µM,> 20 µM,1.6 µM,3.2 µM,> 300 µM,> 300 µM,> 20 µM,> 300 µM,> 20 µM,> 20 µM,> 20 µM
CCCCCOc1nc(N)nc2c1ncn2/C=C1/CC1(CO)CO,> 60 µM,0.5 µM,> 20 µM,> 20 µM,0.5 µM,> 20 µM,> 300 µM,> 300 µM,> 20 µM,259 µM,> 20 µM,> 20 µM,> 20 µM
CCCCCCOc1nc(N)nc2c1ncn2/C=C1/CC1(CO)CO,–,3.9 µM,> 20 µM,> 20 µM,7.3 µM,9.5 µM,> 300 µM,> 300 µM,> 20 µM,> 200 µM,> 20 µM,> 20 µM,> 20 µM
CC(C)CSc1nc(N)nc2c1ncn2/C=C1/CC1(CO)CO,> 50 µM,31 µM,> 20 µM,> 20 µM,2.3 µM,–,> 300 µM,> 300 µM,> 20 µM,> 300 µM,–,> 20 µM,60 µM
COc1nc(N)nc2nc[nH]c12,7.4 µM,2.8 µM,13 µM,> 20 µM,1 µM,> 20 µM,> 300 µM,> 300 µM,> 20 µM,171 µM,> 20 µM,51 µM,> 20 µM
